Data on five molecules can be found in ChEMBL document CHEMBL1121813, “Dihydrochalcone sweeteners. A study of the atypical temporal phenomena” (1981).

Common to all, as to type: functional
The species named for experiment [1] is Homo sapiens. Kind of experiment: Sweet character at a concentration of 251 ppm (mean value). Put shortly:
(§1)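 Trained human sensory panel (Swartz method) tasted dilute aqueous solutions of the compounds, which had to be ≥95 weight percent pure and free of mutagenicity and toxicity. Taste character is reported as the mean value with 2S_m limits. Data deviating excessively at the 95% confidence level were rejected by the t-value method.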

For experiment [2], the species on record is Homo sapiens. Kind of experiment: Bitter character at a concentration of 251 ppm (mean value). Put shortly: (§2)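 Trained human panel tasted aqueous solutions. Each judge reported whether there was an aftertaste and its character (sweet, bitter or bitter-sweet). The value is the percentage of judgments reporting a bitter aftertaste.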
For experiment [3], the species on record is Homo sapiens. Kind of experiment: Salty character at a concentration of 251 ppm (mean value). Put shortly: as §1
The species entered for experiment [4] is Homo sapiens. Description: Percentage of judgments reporting an aftertaste at a concentration of 251 ppm and character thereof; Bitter. Put shortly: (§3)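 Trained judges tasted aqueous solutions of the compounds, which had to be ≥95 weight percent pure and to have passed mutagenicity and single oral dose toxicity screening. The value is the percentage of panel judgments reporting an aftertaste. Where given, its character is recorded as sweet, bitter or bitter-sweet.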

The species named for experiment [5] is Homo sapiens. Description: Intensity calculated on a molar basis relative to a 0.25 M sucrose solution at a concentration of 251 ppm (mean value). Put shortly:
(§4)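 Trained human judges tasted aqueous solutions of the test compound; compounds were first required to be ≥95 weight percent pure and free of mutagenicity (five Salmonella typhimurium strains, ± microsomal activation) and of single oral dose mouse toxicity. Molar intensity I_m = perceived intensity × (0.25 M sucrose / compound molar concentration). The mean is reported with 2S_m limits; outliers were rejected at 95% confidence by t-value.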

For experiment [6], the species on record is Homo sapiens. Kind of experiment: Intensity calculated on a weight basis relative to an 85500 ppm sucrose solution at a concentration of 251 ppm (mean value). In a few lines:
(§5)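 Trained human panel tasted aqueous solutions of purity-checked (≥95 weight percent) compounds cleared for mutagenicity and mouse oral toxicity. Weight-basis intensity I_w = perceived intensity × (85500 ppm sucrose / compound concentration in ppm). The mean is reported with 2S_m limits; data deviating excessively at 95% confidence were rejected by the t-value method.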

Experiment [7] is filed under the species Homo sapiens. Description: Number of taste judgments per compound.
The species named for experiment [8] is Homo sapiens. Kind of experiment: Experimentally determined perceived intensity of compound at a concentration of 251 ppm (mean value). In a few lines:
(§6)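 Trained human sensory panel of judges tasted aqueous solutions of the compound. Samples had to be ≥95 weight % pure (HPLC, proton titration, Karl Fischer), non-mutagenic in five Salmonella typhimurium strains with and without microsomal activation, and non-toxic in a single-oral-dose mouse test. Perceived intensity (Ip) was read from time–intensity curves at 4- or 6-s intervals and averaged. Outliers at the 95% level were rejected by t-value. Values reported as mean (2Sm).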

Experiment [9] is filed under the species Homo sapiens. Description: Other taste character at a concentration of 251 ppm (mean value). Put shortly: as §1
For experiment [10], the species on record is Homo sapiens. Description: Sour character at a concentration of 251 ppm (mean value). In a few lines: as §1
Experiment [11] is filed under the species Homo sapiens. Kind of experiment: Sweet / Bitter character at a concentration of 251 ppm (mean value).
Experiment [12] is filed under the species Homo sapiens. Description: Experimentally determined perceived intensity of compound at a concentration of 252 ppm (mean value). In a few lines: as §6
The species named for experiment [13] is Homo sapiens. Description: Bitter character at a concentration of 252 ppm (mean value). Put shortly:
as §2

The species named for experiment [14] is Homo sapiens. Description: Percentage of judgments reporting an aftertaste at a concentration of 252 ppm and character thereof; Bitter. Put shortly: as §3
For experiment [15], the species on record is Homo sapiens. Kind of experiment: Sour character at a concentration of 252 ppm (mean value). Put shortly: as §1
The species named for experiment [16] is Homo sapiens. Kind of experiment: Salty character at a concentration of 252 ppm (mean value). Put shortly: as §1
The species named for experiment [17] is Homo sapiens. Kind of experiment: Intensity calculated on a molar basis relative to a 0.25 M sucrose solution at a concentration of 252 ppm (mean value). In a few lines:
as §4

For experiment [18], the species on record is Homo sapiens. Kind of experiment: Sweet character at a concentration of 252 ppm (mean value). Put shortly:
as §1

For experiment [19], the species on record is Homo sapiens. Kind of experiment: Other taste character at a concentration of 252 ppm (mean value). In a few lines:
as §1

Experiment [20] is filed under the species Homo sapiens. Kind of experiment: Intensity calculated on a weight basis relative to an 85500 ppm sucrose solution at a concentration of 252 ppm (mean value). In a few lines: as §5
Experiment [21] is filed under the species Homo sapiens. Description: Sweet / Bitter character at a concentration of 252 ppm (mean value).
Experiment [22] is filed under the species Homo sapiens. Description: Intensity calculated on a molar basis relative to a 0.25 M sucrose solution at a concentration of 2000 ppm (mean value). Put shortly:
as §4

For experiment [23], the species on record is Homo sapiens. Description: Intensity calculated on a weight basis relative to an 85500 ppm sucrose solution at a concentration of 2000 ppm (mean value). Put shortly:
as §5

The species named for experiment [24] is Homo sapiens. Kind of experiment: Sweet character at a concentration of 2000 ppm (mean value). Put shortly:
as §1

Experiment [25] is filed under the species Homo sapiens. Description: Other taste character at a concentration of 2000 ppm (mean value). In a few lines: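 Trained human panel tasted aqueous solutions of each compound. Aftertaste is scored as the percentage of judgments reporting one, with its character coded sweet (s), bitter (b) or bitter-sweet (bs).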
The species named for experiment [26] is Homo sapiens. Description: Bitter character at a concentration of 2000 ppm (mean value). Put shortly:
as §2

Experiment [27] is filed under the species Homo sapiens. Description: Percentage of judgments reporting an aftertaste at a concentration of 2000 ppm and character thereof. Put shortly: as §3
For experiment [28], the species on record is Homo sapiens. Description: Sour character at a concentration of 2000 ppm (mean value). Put shortly:
as §1

The species named for experiment [29] is Homo sapiens. Description: Sweet / Bitter character at a concentration of 2000 ppm (mean value); 0/100.
The species named for experiment [30] is Homo sapiens. Description: Experimentally determined perceived intensity of compound at a concentration of 2000 ppm (mean value). Put shortly: as §6
For experiment [31], the species on record is Homo sapiens. Kind of experiment: Salty character at a concentration of 2000 ppm (mean value). Put shortly:
as §1

The species entered for experiment [32] is Homo sapiens. Description: Intensity calculated on a molar basis relative to a 0.25 M sucrose solution at a concentration of 250 ppm (mean value). In a few lines: as §4
The species entered for experiment [33] is Homo sapiens. Kind of experiment: Sweet / Bitter character at a concentration of 250 ppm (mean value); 0/100.
For experiment [34], the species on record is Homo sapiens. Kind of experiment: Salty character at a concentration of 250 ppm (mean value). In a few lines: as §1
For experiment [35], the species on record is Homo sapiens. Description: Sweet character at a concentration of 250 ppm (mean value). Put shortly: as §1
For experiment [36], the species on record is Homo sapiens. Description: Other taste character at a concentration of 250 ppm (mean value). Put shortly: as §1
Experiment [37] is filed under the species Homo sapiens. Kind of experiment: Experimentally determined perceived intensity of compound at a concentration of 250 ppm (mean value). Put shortly: as §6
Experiment [38] is filed under the species Homo sapiens. Description: Intensity calculated on a weight basis relative to an 85500 ppm sucrose solution at a concentration of 250 ppm (mean value). Put shortly: as §5
For experiment [39], the species on record is Homo sapiens. Kind of experiment: Sour character at a concentration of 250 ppm (mean value). In a few lines:
as §1

The species entered for experiment [40] is Homo sapiens. Kind of experiment: Percentage of judgments reporting an aftertaste at a concentration of 250 ppm and character thereof. In a few lines: as §3
Experiment [41] is filed under the species Homo sapiens. Description: Bitter character at a concentration of 250 ppm (mean value). Put shortly: as §2
The species entered for experiment [42] is Homo sapiens. Description: Percentage of judgments reporting an aftertaste at a concentration of 2400 ppm and character thereof. Put shortly: as §3
The species named for experiment [43] is Homo sapiens. Kind of experiment: Experimentally determined perceived intensity of compound at a concentration of 2400 ppm (mean value). Put shortly:
as §6

Turning to `COc1ccc(C2CC(=O)c3c(O)cc(OCC(=O)[O-])cc3O2)cc1O.[Na+]` (configuration not stated), the Taste character in the experiment listed under Homo sapiens [1] was 15; in the experiment filed under Homo sapiens [2], 78; in the experiment filed under Homo sapiens [3] it was 0; in the experiment filed under Homo sapiens [9], 7; in the experiment filed under Homo sapiens [10], 0; in the experiment listed under Homo sapiens [11], 16. Besides, the Judgments is 100 in the experiment listed under Homo sapiens [4] and 12 in the experiment listed under Homo sapiens [7]. Besides, the IM in the experiment listed under Homo sapiens [5] is listed as 300. For the same molecule, in the experiment listed under Homo sapiens [6], the IW is given as 270. In the experiment filed under Homo sapiens [8], this molecule had an IP of 0.79.
`O=C(O)CCc1cccc(O)c1` returned an IP in the experiment filed under Homo sapiens [12] of 0.46. Further, the Taste character was found to be 4 in the experiment filed under Homo sapiens [13]; 96 in the experiment filed under Homo sapiens [15]; 0 in the experiment filed under Homo sapiens [16]; 0 in the experiment listed under Homo sapiens [18]; 0 in the experiment filed under Homo sapiens [19]; 0 in the experiment filed under Homo sapiens [21]. Further, the Judgments in the experiment filed under Homo sapiens [14] was 38; in the experiment listed under Homo sapiens [7], 8. Besides, the IM in the experiment listed under Homo sapiens [17] is given as 80. For the same molecule, in the experiment filed under Homo sapiens [20], the IW was 160.
Turning to `CC(=O)c1c(O)cc(OCC(=O)[O-])cc1O.[Na+]`, the IM in the experiment listed under Homo sapiens [22] is given as 0. Further, the IW in the experiment filed under Homo sapiens [23] is reported as 10. Moreover, the Taste character was 0 in the experiment filed under Homo sapiens [24]; 0 in the experiment filed under Homo sapiens [25]; 100 in the experiment filed under Homo sapiens [26]; 0 in the experiment filed under Homo sapiens [28]; 0 in the experiment listed under Homo sapiens [29]; 0 in the experiment listed under Homo sapiens [31]. In addition, the Judgments in the experiment listed under Homo sapiens [27] stood at 0; in the experiment listed under Homo sapiens [7], 1. This molecule also had an IP in the experiment filed under Homo sapiens [30] of 0.25.
`O=C(O)CCc1ccc(O)c(O)c1` [DIHYDROCAFFEIC ACID]: the IM in the experiment filed under Homo sapiens [32] is reported as 130. For the same molecule, the Taste character was 0 in the experiment listed under Homo sapiens [33]; 0 in the experiment filed under Homo sapiens [34]; 0 in the experiment listed under Homo sapiens [35]; 9 in the experiment filed under Homo sapiens [36]; 76 in the experiment filed under Homo sapiens [39]; 15 in the experiment listed under Homo sapiens [41]. Also, in the experiment listed under Homo sapiens [37], the IP was found to be 0.73. The IW in the experiment listed under Homo sapiens [38] is listed as 250. In addition, the values for the Judgments in the experiment filed under Homo sapiens [40] and in the experiment listed under Homo sapiens [7] were 50 and 8, respectively.
In the case of `COc1ccc(CCC(=O)c2c(O)cc(OC(CCC(=O)[O-])C(=O)[O-])cc2O)cc1O.[Na+].[Na+]` (configuration not stated), the Judgments in the experiment listed under Homo sapiens [42] is on record as 0; in the experiment filed under Homo sapiens [7] it was 1. Moreover, the IP in the experiment listed under Homo sapiens [43] is given as 0.
